The entries come from a sample that favours hits as a whole.
T cruzi intra: inhibitors of intracellular Trypanosoma cruzi. activity score (inhibition), % at 5.01 µM. 4.9% of 22,000 active. intracellular Trypanosoma cruzi in host cells, plate reader; in the data active means activity score above about 55%; inconclusive means no clear call, values can overlap the other calls;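 further: parasites and compound incubated about four days before reading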
INS-1E rescue: rescue of cytokine-induced death in INS-1E beta cells; INS-1E cytokine-induced death, ATP luminescence, 48 h; normalised: neutral wells 0, positive control 100; protection from cytokine-induced ATP loss, % at 10 µM; 0.1% of 20,000 active; AID 488910;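 active means mean replicate protection from cytokine-induced ATP loss at least 50% and at least 75% of replicates each reaching 50%; inconclusive means meets only one of the two criteria, mean or replicate share; inactive means fails both the mean and replicate share criteria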
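Test system: INS-1E rat cells | Quantity: 8000 cells per well | Medium: Phenol-red-free RPMI with 5% fetal bovine serum | Reagent: Cytokine cocktail of IFN-γ, TNF-α and IL-1β | Doses: One compound concentration, pin transfer | Timing: 48 h co-treatment, 10 min post-lysis read | Technique: Luminescent ATP assay (CellTiter-Glo)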
A1 apoptosis 2: A1 inhibition read as caspase activation; MEF A1-2A-BIM cells, caspase-Glo luminescence, 3 h; percent of clofoctol response, DMSO zero; caspase activation, % (concentration not given with the values); 24,000 tested, under 10 active; in the data active means caspase activation above about 5.9%; inconclusive means no clear call, values can overlap the other calls; inactive means below about 2.2%
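Material: mouse embryonic fibroblasts co-expressing A1 and BIM (A1-2A-BIM), primed for A1 dependence / Quantity: 2500 cells/well / Buffer or medium: RPMI-1640 growth medium with 10% FBS / Doses: 50 nL compound per well, pinned / Schedule: 3 h compound exposure at 37 °C / Signal: Caspase-Glo luminescence (DEVD substrate) / Measure: Caspase-3/7 activation, seen as rise in luminescence signal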
A number is an active result.

C[C@@H]1CN([C@H](C)CO)C(=O)c2cccc(NC(=O)Nc3ccc4c(c3)OCO4)c2O[C@H]1CN(C)Cc1ccc(C(=O)Nc2ccccc2N)cc1 was read as T cruzi intra 77 and INS-1E rescue inactive.
Screening C#CCN([C@H](/C=C/C1CC1)[C@@H](O)Cc1ccccc1)[C@@H](Cc1ccc(N=[N+]=[N-])cc1)C(=O)OC returned A1 apoptosis 2 inactive.
C[C@@H]1CN([C@@H](C)CO)C(=O)c2cccc(NC(=O)c3nc4ccccc4s3)c2O[C@H]1CN(C)Cc1ccccc1 was read as T cruzi intra inactive, INS-1E rescue inactive and A1 apoptosis 2 inactive.
C[C@@H]1CN([C@H](C)CO)C(=O)Cc2cc(NS(=O)(=O)c3ccc(Cl)cc3)ccc2O[C@H]1CN(C)S(=O)(=O)c1ccc(F)cc1 was read as T cruzi intra inactive, INS-1E rescue inactive and A1 apoptosis 2 inactive.
For Cc1ccc(S(=O)(=O)Nc2ccc3c(c2)C(=O)N([C@H](C)CO)C[C@@H](C)[C@H](CN(C)Cc2ccc(Cl)c(Cl)c2)OCCCC[C@@H](C)O3)cc1 the results were A1 apoptosis 2 inactive.
C[C@@H]1CCCCO[C@@H](CN(C)C(=O)C2CCCCC2)[C@@H](C)CN([C@H](C)CO)C(=O)c2cc(NC(=O)Nc3ccc(C(F)(F)F)cc3)ccc2O1 was read as T cruzi intra 77 and INS-1E rescue inactive.
COC(=O)CCCCCCC(=O)N/N=C/c1cc(Cl)cc(Cl)c1O was read as T cruzi intra inactive and INS-1E rescue inactive.
`O=C(CCCCCCC(=O)Nc1ccccc1O)N/N=C/c1ccco1` gave T cruzi intra inactive, INS-1E rescue inactive and A1 apoptosis 2 inactive.
For C[C@H](CO)N1C[C@H](C)[C@H](CN(C)S(=O)(=O)c2cccs2)Oc2ncc(C#Cc3ccc(C(F)(F)F)cc3)cc2C1=O the results were T cruzi intra 87.0, INS-1E rescue inactive and A1 apoptosis 2 inactive.
`C[C@@H]1CCCCO[C@H](CN(C)C(=O)Nc2ccc(F)cc2)[C@@H](C)CN([C@H](C)CO)C(=O)c2cc(NC(=O)Nc3ccc(C(F)(F)F)cc3)ccc2O1` gave T cruzi intra 62 and INS-1E rescue inactive.
`Cc1ccc(S(=O)(=O)N(C)C[C@H]2Oc3c(NC(=O)CCCCCC(=O)Nc4ccccc4N)cccc3C(=O)N([C@@H](C)CO)C[C@@H]2C)cc1` gave A1 apoptosis 2 inactive.
C[C@@H]1CN([C@@H](C)CO)C(=O)c2cc(NS(=O)(=O)c3ccc(F)cc3)ccc2O[C@@H]1CN(C)Cc1ccc(C(=O)Nc2ccccc2N)cc1 was read as T cruzi intra inactive and INS-1E rescue inactive.
O=C(O)CCCCCC(=O)N/N=C/c1cccs1 was read as T cruzi intra inactive and INS-1E rescue inactive.
`C[C@@H]1CN([C@@H](C)CO)C(=O)Cc2cc(NS(=O)(=O)c3ccc(Cl)cc3)ccc2O[C@@H]1CN(C)Cc1ccc(Cl)c(Cl)c1` gave T cruzi intra 61, INS-1E rescue inactive and A1 apoptosis 2 inactive.
`O=C(NO)c1cccc(C(=O)N/N=C/c2ccc3ccccc3n2)c1` gave T cruzi intra inactive, INS-1E rescue inactive and A1 apoptosis 2 inactive.
Screening CN(C)CCCNC(=O)[C@@]1(c2ccc([N+](=O)[O-])cc2)CC(=O)N(CC23CC4CC(CC(C4)C2)C3)[C@@H]1c1ccc(CO)cc1 returned A1 apoptosis 2 inactive.
For C[C@H]1CN([C@@H](C)CO)C(=O)Cc2cc(NC(=O)Nc3ccc(C(F)(F)F)cc3)ccc2O[C@@H]1CN(C)Cc1ccc2c(c1)OCO2 the results were T cruzi intra inactive and INS-1E rescue inactive.
O=C(NO)c1ccc(C(=O)N/N=C/c2cc(Br)cs2)cc1 was read as T cruzi intra inactive and INS-1E rescue inactive.
For C[C@H](CO)N1C[C@H](C)[C@@H](CN(C)Cc2ccc(Oc3ccccc3)cc2)Oc2c(NC(=O)C3CCCCC3)cccc2C1=O the results were T cruzi intra 75.0 and INS-1E rescue inactive.
`C[C@@H]1CCCCO[C@H](CN(C)C(=O)Nc2ccccc2)[C@@H](C)CN([C@H](C)CO)C(=O)c2cc(NC(=O)Nc3ccc(C(F)(F)F)cc3)ccc2O1` gave T cruzi intra 70.2 and INS-1E rescue inactive.
C[C@H]1CN([C@@H](C)CO)C(=O)c2cc(NC(=O)Nc3cccc4ccccc34)ccc2O[C@H]1CN(C)Cc1ccc2c(c1)OCO2 was read as T cruzi intra 61.3, INS-1E rescue inactive and A1 apoptosis 2 inactive.
Screening C[C@@H]1CCCCO[C@H](CN(C)C(=O)Nc2ccc(C(F)(F)F)cc2)[C@H](C)CN([C@H](C)CO)C(=O)c2cc(NC(=O)Nc3ccc(F)cc3)ccc2O1 returned A1 apoptosis 2 inactive.
C[C@H]1CN([C@@H](C)CO)C(=O)CCCn2nncc2CO[C@H]1CN(C)Cc1ccc(Oc2ccccc2)cc1 was read as T cruzi intra inactive and A1 apoptosis 2 inactive.
`O=C(CCCCCC(=O)Nc1ccccc1O)N/N=C\c1cccnc1Br` gave T cruzi intra inactive and INS-1E rescue inactive.
CN(C)c1ccc(/C=N/NC(=O)CCCCC(=O)NO)cc1 was read as T cruzi intra inactive, INS-1E rescue inactive and A1 apoptosis 2 inactive.
CCOc1ncnc2ccc(Br)cc12 was read as A1 apoptosis 2 inactive.
COC(=O)CCCCCCC(=O)N/N=C/c1ccc(OC)cc1O was read as T cruzi intra inactive, INS-1E rescue inactive and A1 apoptosis 2 inactive.
For C[C@@H]1CN([C@@H](C)CO)C(=O)c2cccc(NS(=O)(=O)c3ccc(F)cc3)c2O[C@@H]1CN(C)Cc1ccc(C(=O)Nc2ccccc2N)cc1 the results were T cruzi intra inactive and INS-1E rescue inactive.
C[C@H](CO)N1C[C@H](C)[C@@H](CN(C)S(=O)(=O)c2ccc(Cl)cc2)Oc2c(NS(=O)(=O)c3ccc(Cl)cc3)cccc2C1=O was read as T cruzi intra inactive, INS-1E rescue inactive and A1 apoptosis 2 inactive.
For C[C@H](CO)N1C[C@H](C)[C@H](CN(C)S(=O)(=O)c2ccc(F)cc2)Oc2c(NS(=O)(=O)c3ccc(F)cc3)cccc2C1=O the results were T cruzi intra 61.3, INS-1E rescue inactive and A1 apoptosis 2 inactive.
C[C@@H]1CCCCO[C@@H](CN(C)C(=O)Cc2ccccc2)[C@@H](C)CN([C@H](C)CO)C(=O)c2cc(NC(=O)Nc3ccc(C(F)(F)F)cc3)ccc2O1 was read as T cruzi intra inactive and INS-1E rescue inactive.
Screening C[C@@H]1CN([C@@H](C)CO)C(=O)Cc2cc(NC(=O)Nc3cccc4ccccc34)ccc2O[C@@H]1CN(C)Cc1ccc(C(F)(F)F)cc1 returned T cruzi intra 91.3, INS-1E rescue inactive and A1 apoptosis 2 inactive.
Screening O=C(CCCCCCC(=O)Nc1ccccc1O)N/N=C/c1cccc(O)c1 returned T cruzi intra inactive, INS-1E rescue inactive and A1 apoptosis 2 inactive.
For C[C@@H]1CN([C@H](C)CO)C(=O)Cc2cc(NC(=O)Nc3cccc4ccccc34)ccc2O[C@H]1CN(C)Cc1ccccc1 the results were T cruzi intra 78.6 and INS-1E rescue inactive.
`C[C@H]1CN([C@@H](C)CO)C(=O)c2cc(NS(=O)(=O)c3ccccc3)ccc2O[C@H]1CN(C)S(=O)(=O)c1ccc(Cl)cc1` gave T cruzi intra inactive, INS-1E rescue inactive and A1 apoptosis 2 inactive.

High-throughput results deposited in PubChem by Broad Institute.
